Assay results of several laboratories.
Protocols differ between the studies behind these lines.
Organism: Trypanosoma brucei
Effect on: parasite growth

c1ccc(CCCN2CCN(CCOC(c3ccccc3)c3ccccc3)CC2)cc1  EC50 (blood stage): 9.3 µM
Cc1nn(C)c(C)c1NS(=O)(=O)c1c(Cl)cc(-c2ccnc(N3CCNCC3)c2)cc1Cl  EC50 (RHODESIENSE): 0.0006 µM
CNC1CC(c2ccc(Cl)c(Cl)c2)c2ccccc21 (centres unmarked)  EC50 (blood stage): 1.97 µM
COC(=O)C1CCN(C(=O)c2ccc(NCc3cnc4nc(N)nc(N)c4n3)cc2)CC1  inhibition (resazurin; 10 µM, 72 h): 16%
O=C(O)c1ccccc1-c1ccccc1C(=O)Nc1cc2c3ccccc3ccc2c2ccccc12  EC50 (resazurin; 72 h): 24.4 µM
COC(=O)C1CCN(C(=O)c2ccc(N(C)Cc3cnc4nc(N)nc(N)c4n3)cc2)CC1  inhibition (resazurin; 10 µM, 72 h): 26%
O=C(O)c1ccccc1-c1ccccc1C(=O)Nc1ccc2c(c1)oc(=O)c1ccccc12  EC50 (resazurin; 72 h): > 50 µM
Nc1nc(N)nc(Nc2ccc([As]3SCC(CO)S3)cc2)n1 (centres unmarked)  IC50 (RHODESIENSE STIB900): 0.007 µM
